The values below come from ChEMBL document CHEMBL1134263, “Syntheses and evaluation of quinoline derivatives as novel retinoic acid receptor alpha antagonists” (Bioorg Med Chem Lett, 2001).

The subject of assay [1] is HL-60. Put plainly: Agonistic activity was evaluated by HL-60 cell differentiation activity. The format is functional, Homo sapiens. The method in brief:
(§1)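 HL-60 cell differentiation was read out as CD11b expression, used as the differentiation marker.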

Assay [2] has as its target T1, Retinoic acid receptor beta (Homo sapiens) (UniProt P10826).
T1 sequence (whole entry): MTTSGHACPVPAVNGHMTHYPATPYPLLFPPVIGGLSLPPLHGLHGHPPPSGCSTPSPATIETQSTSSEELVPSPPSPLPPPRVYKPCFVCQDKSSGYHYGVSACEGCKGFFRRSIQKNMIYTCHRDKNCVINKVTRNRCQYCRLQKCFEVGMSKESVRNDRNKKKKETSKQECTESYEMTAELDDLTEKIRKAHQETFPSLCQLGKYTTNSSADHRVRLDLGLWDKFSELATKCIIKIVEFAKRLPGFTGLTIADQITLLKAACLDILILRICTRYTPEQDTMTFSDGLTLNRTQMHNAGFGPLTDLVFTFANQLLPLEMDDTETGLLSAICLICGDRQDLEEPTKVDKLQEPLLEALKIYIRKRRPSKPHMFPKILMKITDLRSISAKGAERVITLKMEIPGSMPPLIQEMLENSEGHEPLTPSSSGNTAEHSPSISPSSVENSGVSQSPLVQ
The assay can be described thus: Retinoid activity at Retinoic acid receptor beta was evaluated relative to that of All-trans retinoic acids(Mean of ATRA EC50 = 1.02 nM). Put shortly:
(§2)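 Gene transcription was induced in a co-transfection transactivation assay at each RAR subtype. Full dose-response curves started from 0.1 nM. EC30 is the concentration giving 30% of the maximal observed response. The reported value is the mean of EC30/ATRA EC30. Activity was taken as not detectable when EC30 > 3000 nM.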

Assay [3] has as its target T1, Retinoic acid receptor beta (Homo sapiens). The assay can be described thus: In vitro binding affinity towards Retinoic acid receptor beta evaluated relative to that of All-trans retinoic acids(Mean of ATRA IC50 = 0.52 nM).
In assay [4] the target is T2, Retinoic acid receptor gamma (Homo sapiens) (UniProt P13631).
T2 sequence (whole entry): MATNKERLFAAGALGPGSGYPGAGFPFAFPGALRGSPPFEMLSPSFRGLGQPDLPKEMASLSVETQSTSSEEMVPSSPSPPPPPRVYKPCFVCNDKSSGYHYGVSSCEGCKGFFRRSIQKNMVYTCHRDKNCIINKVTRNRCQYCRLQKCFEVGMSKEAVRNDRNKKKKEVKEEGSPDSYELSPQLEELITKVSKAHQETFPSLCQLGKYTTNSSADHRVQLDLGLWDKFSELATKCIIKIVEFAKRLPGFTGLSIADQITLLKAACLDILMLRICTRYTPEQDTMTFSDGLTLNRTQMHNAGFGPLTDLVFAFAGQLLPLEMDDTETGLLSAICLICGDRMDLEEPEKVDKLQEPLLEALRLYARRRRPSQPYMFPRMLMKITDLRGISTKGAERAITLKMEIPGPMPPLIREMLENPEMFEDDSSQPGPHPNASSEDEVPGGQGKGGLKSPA
Put plainly: Retinoid activity at Retinoic acid receptor gamma was evaluated relative to that of All-trans retinoic acids(Mean of ATRA EC50 = 0.26 nM). Put shortly: as §2

The target in assay [5] is T2, Retinoic acid receptor gamma (Homo sapiens). The assay can be described thus: In vitro binding affinity towards Retinoic acid receptor gamma evaluated relative to that of All-trans retinoic acids(Mean of ATRA IC50 = 0.42 nM).
Assay [6] deals with T3, Retinoic acid receptor alpha (Homo sapiens) (UniProt P10276).
T3 sequence (whole entry): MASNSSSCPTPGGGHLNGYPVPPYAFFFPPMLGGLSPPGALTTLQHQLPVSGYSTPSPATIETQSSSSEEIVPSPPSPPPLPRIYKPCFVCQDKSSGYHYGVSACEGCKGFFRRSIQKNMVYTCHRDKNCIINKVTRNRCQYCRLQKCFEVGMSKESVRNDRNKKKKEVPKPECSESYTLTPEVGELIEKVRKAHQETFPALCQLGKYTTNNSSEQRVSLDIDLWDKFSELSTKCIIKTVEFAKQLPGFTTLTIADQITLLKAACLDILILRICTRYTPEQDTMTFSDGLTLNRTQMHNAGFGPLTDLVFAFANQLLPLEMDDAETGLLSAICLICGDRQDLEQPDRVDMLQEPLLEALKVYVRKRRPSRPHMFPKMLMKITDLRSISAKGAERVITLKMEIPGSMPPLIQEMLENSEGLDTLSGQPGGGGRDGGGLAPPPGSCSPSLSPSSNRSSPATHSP
The assay can be described thus: Retinoid activity at Retinoic acid receptor alpha was evaluated relative to that of All-trans retinoic acids(Mean of ATRA EC50 = 1.06 nM). Put shortly: as §2

The target of assay [7] is T3, Retinoic acid receptor alpha (Homo sapiens). The assay can be described thus: In vitro binding affinity towards Retinoic acid receptor alpha evaluated relative to that of All-trans retinoic acids(Mean of ATRA IC50 = 0.66 nM).
Assay [8] concerns HL-60. Put plainly: Agonistic activity was evaluated by HL-60 cell differentiation activity; Not detectable. The format is functional, Homo sapiens. Put shortly: as §1
Assay [9] addresses T4, Retinoic acid receptor alpha (Homo sapiens, UniProt P10276).
T4 sequence (P10276 whole entry): T3 sequence (whole entry)
The assay can be described thus: Antagonistic activity was evaluated in terms of inhibition of Retinoic acid receptor alpha transactivation by ATRA (50 nM). The format is functional.

Assay [10] concerns the target T3, Retinoic acid receptor alpha (Homo sapiens). The assay can be described thus: Retinoid activity at Retinoic acid receptor alpha was evaluated relative to that of All-trans retinoic acids(Mean of ATRA EC50 = 1.06 nM); Not detectable. The method in brief:
as §2

Assay [11] deals with T5, Retinoic acid receptor gamma (Homo sapiens, UniProt P13631).
T5 sequence (P13631 whole entry): T2 sequence (whole entry)
The assay can be described thus: Antagonistic activity was evaluated in terms of inhibition of Retinoic acid receptor gamma transactivation by ATRA (50 nM); Not detectable. The format is functional.

Assay [12] has as its target T6, Retinoic acid receptor beta (Homo sapiens, UniProt P10826).
T6 sequence (P10826 whole entry): T1 sequence (whole entry)
The assay can be described thus: Antagonistic activity was evaluated in terms of inhibition of Retinoic acid receptor beta transactivation by ATRA (50 nM); Not detectable. The format is functional.

Assay [13] has as its system HL-60. The assay can be described thus: Antagonistic activity was evaluated in terms of inhibition of HL-60 cell differentiation activity by ATRA (10 nM). The format is functional, cell-based. Particulars: Homo sapiens. The method in brief:
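HL-60 cells were induced to differentiate with ATRA (10 nM). Antagonism was scored as inhibition of that differentiation, read out as CD11b expression.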

The target in assay [14] is T2, Retinoic acid receptor gamma (Homo sapiens). Put plainly: In vitro binding affinity towards Retinoic acid receptor gamma evaluated relative to that of All-trans retinoic acids(Mean of ATRA IC50 = 0.42 nM); Not detectable.

As for `Cc1cc(-c2ccc(-c3ccc(C(=O)O)cc3)[nH]2)nc2c(C(C)C)cccc12`, the ED30 in [1] turned out to be 100 nM. Further, the Relative EC30 in [2] was 16; in assay [4], 903; in [6], 2.8. The values for the Relative IC50 in assay [3], in [5] and in assay [7] were 71, 141 and 1.7, respectively.

For `CC(C)c1cccc2c(-c3ccccc3)cc(-c3ccc(-c4ccc(C(=O)O)cc4)[nH]3)nc12`, in assay [8], the ED30 was above 10000 nM. Moreover, the IC50 in [9] was 31.2 nM; in [11], above 3000 nM; in [12], above 3000 nM; in [13] it was 6.4 nM. In addition, the Relative IC50 in assay [3] stood at 535; in assay [5], 432; in [7], 1.8. The Relative EC30 in [4] and in assay [10] was above 3000 each time.

Take `CC(C)c1cccc2ccc(-c3ccc(-c4ccc(C(=O)O)cc4)[nH]3)nc12`: the ED30 in [1] came to 2500 nM. The Relative EC30 in assay [2] worked out at 97; in assay [4] it was 5770; in assay [6], 3. Moreover, the results for the Relative IC50 in [3], in assay [14] and in assay [7] were 579, above 1000 and 5.7, respectively.

In turn, `CCc1cc(-c2ccc(-c3ccc(C(=O)O)cc3)[nH]2)nc2c(C(C)C)cccc12` displayed an ED30 in [8] above 10000 nM. The Relative EC30 stood at 22 in assay [2], 180 in assay [4] and 2.5 in [6]. For the same compound, the Relative IC50 in [3] came to 32; in assay [5] it was 22; in assay [7], 0.7. Also, it took 17 nM to reach half-maximal inhibition in [13] (IC50).

The compound `CC(C)c1cccc2c(Cl)cc(-c3ccc(-c4ccc(C(=O)O)cc4)[nH]3)nc12` displayed an ED30 in assay [1] of 100 nM. Besides, the Relative EC30 in assay [2] stood at 17; in [4], 1160; in assay [6], 1.9. The Relative IC50 in assay [3] turned out to be 79; in [5], 251; in assay [7], 1.3.

`COc1cc(-c2ccc(-c3ccc(C(=O)O)cc3)[nH]2)nc2c(C(C)C)cccc12` gave an ED30 in [8] above 10000 nM. The Relative EC30 in assay [2] was 38; in [4], 4460; in [10] it was above 3000. In addition, the results for the Relative IC50 in assay [3], in assay [5] and in assay [7] were 475, 834 and 0.8, respectively. For the same compound, the IC50 in assay [13] turned out to be 1.6 nM.

Broadly, the IC50 is the concentration needed to halve the response being measured.
